Results as given in ChEMBL document CHEMBL4406830, “Galloyl esters of trans-stilbenes are inhibitors of FASN with anticancer activity on non-small cell lung cancer cells” (Eur J Med Chem, 2019).
Activity calls are given as the source filed them. The calls are words filed in the database; no cut-off is given here.

Tests used:
[1] = system: NCI-H1703; experiment: Induction of apoptosis in human NCI-H1703 cells expressing FASN assessed as increase in late apoptotic cells at 100 uM after 72 hrs by Annexin-V FITC staining/PI-based flow cytometry; type: functional, cell-based
In short: (§1)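 H1703 or PC-9 cells seeded at 1.5 × 10^5 cells/2 mL in 6-well plates and left to attach overnight. Treated at 100 µM, with a 0.1% DMSO vehicle control, at 37 °C and 5% CO2. Exposure is given as 72 h in the results and 48 h in the methods. Cells were harvested, rinsed in ice-cold PBS, stained with Annexin V-FITC/PI in binding buffer and read by flow cytometry. Early apoptosis was Annexin V+ only; late apoptosis was double positive. Triplicates.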

[2] = Cytotoxicity against human SAE cells lacking FASN expression assessed as reduction in cell viability after 72 hrs by MTS assay; type: cell-based
In short: (§2)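 ATCC-sourced cells. H1299, H1650, H1703 and PC-9 were grown in RPMI 1640 with 10% FBS. A549 was grown in high-glucose DMEM with 10% FBS and 1 mM pyruvate. SAEC was grown in BEGM. Cells were seeded at 3 × 10^3 per well (H1650 3.5 × 10^3) and left to attach overnight. Serial dilutions from DMSO stocks were added, 0.1% DMSO final, for 72 h at 37 °C, 5% CO2. Medium was replaced, MTS added, and A490 read after 2 h. IC50 was taken from % viability versus log concentration, 3 experiments.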

[3] = system: NCI-H1703; experiment: Antiproliferative activity against human NCI-H1703 cells expressing FASN assessed as reduction in cell viability after 72 hrs by MTS assay; type: functional, cell-based; conditions: NCI-H1703, 72 h; in short: as §2
[4] = system: NCI-H1650; experiment: Antiproliferative activity against human NCI-H1650 cells expressing FASN assessed as reduction in cell viability after 72 hrs by MTS assay; type: functional, cell-based; conditions: NCI-H1650, 72 h; in short: as §2
[5] = system: NCI-H1299; experiment: Antiproliferative activity against human NCI-H1299 cells expressing FASN assessed as reduction in cell viability after 72 hrs by MTS assay; type: functional, cell-based; conditions: NCI-H1299, 72 h; in short: as §2
[6] = Selectivity index, ratio of IC50 for human SAE cells lacking FASN expression to IC50 for human NCI-H1703 cells expressing FASN
In short: (§3)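 Index is the SAEC IC50 divided by the IC50 in the FASN-expressing NSCLC line. IC50s came from MTS viability after 72 h exposure at 37 °C, 5% CO2, DMSO 0.1% v/v. Absorbance was read at 490 nm after 2 h. The fit was % viability against log concentration, with 4 technical repeats and 3 independent experiments. NSCLC lines were grown in RPMI/10% FBS; SAEC in BEGM.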

[7] = system: PC-9; experiment: Antiproliferative activity against human PC9 cells harboring FASN expression and EGFR delE746-A750 mutant assessed as reduction in cell viability after 72 hrs by MTS assay; type: functional, cell-based; conditions: PC-9, 72 h; in short: as §2
[8] = target: Fatty acid synthase (Homo sapiens) (UniProt P49327); experiment: (§4) Inhibition of FASN in human PC9 cells harboring FASN expression and EGFR delE746-A750 mutant assessed as disruption of AKT/FASN positive feedback loop by measuring decrease in ratio of phosphoAKT/AKT expression at 100 uM after 48 hrs by Western immunoblot based densitometric assay relative to control; type: cell-based
In short: (§5)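 PC-9 cells were seeded at 8 × 10^5 per 100 mm dish and treated 48 h with compound, with or without chemically defined lipid concentrate (vehicle control included). RIPA lysates with protease inhibitors were BCA-quantified and run on 8% SDS-PAGE, then PVDF. Blots were probed for phospho-AKT Ser473 and total AKT (each 1:1,000, TBS-T/milk block). ECL detection; pAKT/AKT densitometry normalised to untreated control.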

[9] = Selectivity index, ratio of IC50 for human SAE cells lacking FASN expression to IC50 for human A549 cells expressing FASN
In short: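 The ratio IC50(SAEC)/IC50(NSCLC line) was calculated from 72 h MTS viability IC50 values.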

[10] = Selectivity index, ratio of IC50 for human SAE cells lacking FASN expression to IC50 for human NCI-H1299 cells expressing FASN expression; in short: as §3
[11] = system: A549; experiment: Antiproliferative activity against human A549 cells expressing FASN assessed as reduction in cell viability after 72 hrs by MTS assay; type: functional, cell-based; conditions: A549, 72 h; in short: as §2
[12] = target: Fatty acid synthase (Homo sapiens) (UniProt P49327); experiment: as §4, with “FASN” for “decrease in ratio of phosphoAKT/AKT”, “hrs in presence of exogenous lipid concentrate” for “hrs”; type: cell-based
In short: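 PC-9 cells were seeded at 8 × 10^5 per 100 mm dish, attached overnight, then treated 48 h with compound plus chemically defined lipid concentrate. Cells were lysed in RIPA with protease inhibitors and protein quantified by BCA. Lysates were run on 8% SDS-PAGE and blotted to PVDF. Blots were probed for FASN (1:2,000, PBS-T/milk block) and GAPDH. ECL detection; FASN/GAPDH densitometry normalised to untreated control.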

[13] = target: Fatty acid synthase (Homo sapiens) (UniProt P49327); experiment: Inhibition of full length human FASN transfected in HeLa cell lysates at 150 uM using acetyl Co-A/malonyl Co-A as substrate preincubated with enzyme for 2 hrs followed by substrate addition measured after 10 mins in presence of NADPH by microplate reader analysis; type: subcellular; conditions: Lysate
In short: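 Human FASN was made by coupled in vitro translation of a FASN plasmid; the legend calls this HeLa cell lysate. Lysate was diluted 3:7 in 100 mM potassium phosphate pH 6.5 with 1 mM EDTA, then preincubated with compound for 2 h at 37 °C. Buffer containing acetyl-CoA (55 µM) and NADPH (330 µM) was added, and the reaction started with malonyl-CoA solution (500 µM). A340 was read at 0 and 10 min, and inhibition taken against untreated lysate. Triplicates.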

[14] = system: PC-9; experiment: Antiproliferative activity against human PC9 cells harboring FASN expression and EGFR delE746-A750 mutant assessed as cell viability at 100 uM after 72 hrs in presence of exogenous lipid concentrate by MTS assay; type: functional, cell-based
In short: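 PC-9 cells seeded at 3 × 10^3 cells/100 µL in RPMI 1640 and left to attach overnight. Compound added as for the viability assay, with DMSO at 0.1% v/v. After 6 h at 37 °C and 5% CO2, chemically defined lipid concentrate was added to 2% v/v final. Incubation then continued 72 h. Viability was read by MTS absorbance at 490 nm against untreated cells, in triplicate.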

[15] = Selectivity index, ratio of IC50 for human SAE cells lacking FASN expression to IC50 for human PC9 cells harboring FASN expression and EGFR delE746-A750 mutant; in short: as §3
[16] = target: Fatty acid synthase (Homo sapiens) (UniProt P49327); experiment: as §4, with “measuring” for “measuring decrease in”, “hrs in presence of exogenous lipid concentrate” for “hrs”; type: cell-based; in short: as §5
[17] = system: PC-9; experiment: Induction of apoptosis in human PC9 cells harboring FASN expression and EGFR delE746-A750 mutant at 100 uM after 72 hrs by Annexin-V FITC/PI staining-based flow cytometry; type: functional, cell-based; in short: as §1
[18] = Selectivity index, ratio of IC50 for human SAE cells lacking FASN expression to IC50 for human NCI-H1650 cells expressing FASN; in short: as §3
[19] = target: Fatty acid synthase (Homo sapiens) (UniProt P49327); experiment: Inhibition of full length human FASN transfected in HeLa cell lysates at 10 uM using acetyl Co-A/malonyl Co-A as substrate preincubated with enzyme for 2 hrs followed by substrate addition measured after 10 mins in presence of NADPH by microplate reader analysis; type: subcellular; conditions: Lysate
In short: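 Human FASN was made by in vitro translation from a FASN plasmid. Lysate was diluted 3:7 in 100 mM potassium phosphate, pH 6.5, 1 mM EDTA. It was preincubated with compound (10 µM final) for 2 h at 37 °C. Buffer containing acetyl-CoA (55 µM) and NADPH (330 µM) was added, then the reaction was started with malonyl-CoA (500 µM stock). A340 was read at 0 and 10 min; triplicates.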

[20] = target: Fatty acid synthase (Homo sapiens) (UniProt P49327); experiment: Inhibition of FASN in human PC9 cells harboring FASN expression and EGFR delE746-A750 mutant assessed as disruption of AKT/FASN positive feedback loop by measuring decrease in FASN expression at 100 uM after 48 hrs by Western immunoblot based densitometric assay relative to control; type: cell-based
In short: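 PC-9 or H1703 cells were seeded at 8 × 10^5 per 100 mm dish and treated for 48 h at 1 or 5 µM (or 5, 50 and 100 µM). RIPA lysates were BCA-quantified and run on 8% SDS-PAGE, then transferred to PVDF. Blots were probed for FASN, AKT, phospho-AKT S473 and GAPDH and detected by ECL. Bands were quantified by densitometry and normalised to vehicle control.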

Sequence of Fatty acid synthase (Homo sapiens) (P49327 whole entry, looked up): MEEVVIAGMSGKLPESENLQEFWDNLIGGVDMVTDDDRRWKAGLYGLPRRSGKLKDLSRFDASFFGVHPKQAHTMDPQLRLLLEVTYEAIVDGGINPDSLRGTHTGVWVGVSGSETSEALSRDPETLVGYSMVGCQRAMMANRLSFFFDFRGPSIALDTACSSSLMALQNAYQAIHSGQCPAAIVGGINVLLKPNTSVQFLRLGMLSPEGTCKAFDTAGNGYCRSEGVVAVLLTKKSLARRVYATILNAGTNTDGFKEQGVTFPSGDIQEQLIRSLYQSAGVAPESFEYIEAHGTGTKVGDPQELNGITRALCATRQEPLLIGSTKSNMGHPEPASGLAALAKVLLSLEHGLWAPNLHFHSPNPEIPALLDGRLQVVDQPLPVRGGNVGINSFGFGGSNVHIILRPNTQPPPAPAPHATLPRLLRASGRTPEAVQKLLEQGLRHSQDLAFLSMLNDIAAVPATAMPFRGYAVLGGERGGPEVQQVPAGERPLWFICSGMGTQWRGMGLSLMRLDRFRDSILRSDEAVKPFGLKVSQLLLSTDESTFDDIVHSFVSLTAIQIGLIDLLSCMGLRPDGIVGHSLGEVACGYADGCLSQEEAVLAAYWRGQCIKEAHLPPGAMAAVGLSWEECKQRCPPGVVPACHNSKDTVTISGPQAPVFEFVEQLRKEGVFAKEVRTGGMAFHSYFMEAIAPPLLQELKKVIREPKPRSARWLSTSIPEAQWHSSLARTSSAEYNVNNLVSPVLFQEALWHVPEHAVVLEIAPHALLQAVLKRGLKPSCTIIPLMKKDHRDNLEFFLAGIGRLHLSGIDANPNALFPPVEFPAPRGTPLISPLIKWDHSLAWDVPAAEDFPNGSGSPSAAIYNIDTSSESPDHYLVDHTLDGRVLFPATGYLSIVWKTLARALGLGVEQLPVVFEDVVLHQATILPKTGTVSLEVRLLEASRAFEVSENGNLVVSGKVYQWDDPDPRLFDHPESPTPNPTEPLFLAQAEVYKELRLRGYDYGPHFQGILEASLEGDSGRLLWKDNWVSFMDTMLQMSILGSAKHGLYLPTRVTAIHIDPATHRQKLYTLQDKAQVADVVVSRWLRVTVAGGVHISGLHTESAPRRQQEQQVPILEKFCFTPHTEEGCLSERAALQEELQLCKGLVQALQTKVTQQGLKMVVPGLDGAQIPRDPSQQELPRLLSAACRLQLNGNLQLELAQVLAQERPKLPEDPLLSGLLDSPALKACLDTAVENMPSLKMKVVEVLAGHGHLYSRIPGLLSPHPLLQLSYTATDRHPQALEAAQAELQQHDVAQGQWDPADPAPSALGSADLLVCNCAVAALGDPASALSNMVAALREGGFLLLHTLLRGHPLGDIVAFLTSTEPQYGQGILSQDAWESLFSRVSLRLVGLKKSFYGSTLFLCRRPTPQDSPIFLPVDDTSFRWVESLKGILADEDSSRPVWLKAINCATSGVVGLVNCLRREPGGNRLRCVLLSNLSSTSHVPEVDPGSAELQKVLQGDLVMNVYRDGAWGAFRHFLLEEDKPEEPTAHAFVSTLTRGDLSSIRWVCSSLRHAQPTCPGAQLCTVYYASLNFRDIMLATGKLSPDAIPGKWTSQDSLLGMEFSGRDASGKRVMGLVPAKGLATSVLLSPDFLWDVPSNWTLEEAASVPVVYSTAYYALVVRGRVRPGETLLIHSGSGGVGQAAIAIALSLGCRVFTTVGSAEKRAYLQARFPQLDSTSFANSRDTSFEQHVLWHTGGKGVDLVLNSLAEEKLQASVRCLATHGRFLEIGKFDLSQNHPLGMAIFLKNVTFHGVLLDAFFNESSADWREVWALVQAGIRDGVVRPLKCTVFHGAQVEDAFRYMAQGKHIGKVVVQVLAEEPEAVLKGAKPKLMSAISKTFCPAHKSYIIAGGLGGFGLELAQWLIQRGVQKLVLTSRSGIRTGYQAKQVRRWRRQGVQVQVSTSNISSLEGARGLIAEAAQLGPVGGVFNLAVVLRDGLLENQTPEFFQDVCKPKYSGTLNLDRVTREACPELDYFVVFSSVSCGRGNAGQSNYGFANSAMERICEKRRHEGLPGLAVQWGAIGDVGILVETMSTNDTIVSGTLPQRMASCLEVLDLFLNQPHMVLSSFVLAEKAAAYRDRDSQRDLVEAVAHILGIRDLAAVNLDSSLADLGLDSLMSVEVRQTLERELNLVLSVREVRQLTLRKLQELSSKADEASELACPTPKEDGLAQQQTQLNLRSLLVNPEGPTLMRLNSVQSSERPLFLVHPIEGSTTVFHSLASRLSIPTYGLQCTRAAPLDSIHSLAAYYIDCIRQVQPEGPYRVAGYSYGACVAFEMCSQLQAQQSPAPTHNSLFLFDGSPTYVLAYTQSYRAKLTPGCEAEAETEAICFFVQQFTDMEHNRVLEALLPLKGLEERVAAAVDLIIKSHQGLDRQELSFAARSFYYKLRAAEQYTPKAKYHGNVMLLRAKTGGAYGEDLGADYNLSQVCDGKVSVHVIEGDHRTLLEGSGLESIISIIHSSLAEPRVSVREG

In the case of `O=C(O[C@@H]1Cc2c(O)cc(O)cc2O[C@@H]1c1cc(O)c(O)c(O)c1)c1cc(O)c(O)c(O)c1` [EPIGALOCATECHIN GALLATE], the Activity [1] is reported as “Active”, the IC50 [2] is reported as 110 µM and the IC50 [3] is reported as 17.1 µM. The IC50 [4] was 24.8 µM, the IC50 [5] was 20.6 µM and the “Ratio IC50” value [6] was 6.4. For the same compound, the IC50 [7] was 77.4 µM, the Ratio [8] was 0.14 and the “Ratio IC50” value [9] was 0.6. The “Ratio IC50” value [10] was 5.3, the IC50 [11] was 185 µM and the Ratio [12] was 0.89. The inhibition [13] was “Active”, the inhibition [14] was “inactive” and the “Ratio IC50” value [15] was 1.4. For the same compound, the Ratio [16] was 0.67, the Activity [17] was “Active” and the “Ratio IC50” value [18] was 4.4. The inhibition [19] was “inactive” and the Ratio [20] was 0.06.
